Diaphorase act = compounds boosting diaphorase resazurin reduction – biochemical, uHTS, resorufin fluorescence, counter-screen for diaphorase-coupled primary assays, primary screen. Diaphorase/resazurin coupled assay, 16 min; active compounds read high; 1 = vehicle wells, 0 = NADH-free wells. activation factor at 20 µM. 190,000 compounds, 0.005% hits. AID 1229, 2008;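 active = diaphorase activity raised at least twofold by the compound at 20 µM; inactive = activation factor below 2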
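Test system: Clostridium kluyveri diaphorase, purified enzyme. Buffer or medium: 50 mM HEPES pH 7.4 buffer plus MgCl2 and Tween 20. Also added: 0.114 mM NADH and 0.1 mM resazurin, final amounts. Dosing: compound 20 µM once, DMSO 1%. Schedule: 16 min enzyme reaction, ambient temperature. Detection: fluorescence of resorufin, 544 nm excitation, 590 nm emission.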
Diaph inh CS = diaphorase inhibitors and chemical oxidizers, primary screen, counter-screen for diaphorase-coupled primary assays, biochemical, uHTS, resorufin fluorescence. diaphorase resazurin-to-resorufin fluorescence, NADH, 16 min; bacterial (C. kluyveri) enzyme, not human. inhibition, % at 20 µM. 190,000 compounds, 0.69% hits;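 active = primary screen inhibition at 20 µM above a set limit, cut at about 50% in these data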;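 note: plate controls were DMSO with full reaction for no effect and wells lacking NADH for full effect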
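material = Clostridium kluyveri diaphorase enzyme | amount = 0.14 U/mL diaphorase, enzyme working solution | schedule = incubation 16 min, room temperature | detection = fluorescence of resorufin formed from resazurin, Ex 544/Em 590 nm | benchmarks = positive control minus NADH, DMSO neutral control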
FLuc stim CS = FLuc activators, initial screening, artefact control for FLuc-dependent activation tests, biochemical, ATPlite luminescence; ATPlite luciferase biochemical, 10 min; 0 = ATP-free wells, 1 = DMSO control; activation factor at 10 µM; 200,000 tested, under 10 active;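 active = luciferase activation factor, scaled between plate controls, of at least 2 with compound at 10 µM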
Target sequence (P08659 whole entry, looked up): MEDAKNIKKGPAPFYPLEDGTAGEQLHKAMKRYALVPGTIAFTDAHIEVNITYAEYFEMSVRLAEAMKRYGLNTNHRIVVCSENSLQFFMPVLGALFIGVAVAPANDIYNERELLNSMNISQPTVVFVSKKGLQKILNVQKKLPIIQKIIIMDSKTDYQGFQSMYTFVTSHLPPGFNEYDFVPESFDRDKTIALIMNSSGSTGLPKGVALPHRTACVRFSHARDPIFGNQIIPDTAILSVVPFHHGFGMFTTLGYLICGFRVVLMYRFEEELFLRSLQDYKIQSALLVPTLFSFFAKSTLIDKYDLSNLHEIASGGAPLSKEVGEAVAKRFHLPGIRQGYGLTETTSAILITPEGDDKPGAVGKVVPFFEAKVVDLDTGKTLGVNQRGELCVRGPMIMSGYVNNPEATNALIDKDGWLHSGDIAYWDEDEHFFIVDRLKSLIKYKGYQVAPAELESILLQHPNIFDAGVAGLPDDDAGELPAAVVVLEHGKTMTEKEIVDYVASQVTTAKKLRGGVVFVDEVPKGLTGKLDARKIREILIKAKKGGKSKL
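test system = cell-free luciferase reagent | medium = PBS as buffer for the ATP substrate | dosing = test compounds dosed from 2 mM stocks in 100% DMSO | incubation = 10 min at ambient temperature | detection = luminescence measurement of luciferase light output | benchmarks = low control with PBS replacing ATP, high control enzyme plus ATP without compound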
G6PDH CS = L. mesenteroides G6PDH inhibitors, counter-screen for G6PDH-coupled screening assays, biochemical, Leuconostoc mesenteroides enzyme. glucose-6-phosphate dehydrogenase [Leuconostoc mesenteroides]. Purified L. mesenteroides G6PDH, diaphorase/resazurin coupled fluorescence, 45 min. inhibition, % at 5 µM. 200,000 compounds, 0.12% hits. AID 1020, 2008; in the data active = inhibition above about 50%
FLuc inh counter = firefly luciferase enzyme inhibitors, primary screen, artefact control for luciferase-based inhibitor screens, biochemical, luminescence, ATPLite. inhibition, % at 10 µM. 200,000 compounds, 1.5% hits. 10 min;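 active = inhibition above about 50% when tested at 10 µM, limit read from the data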
Numbers without * were called inactive; . = no result given. This is a sample that favours compounds with a hit; in the whole collection about 2.3% have one here.

SMILES	Diaphorase act	Diaph inh CS	FLuc stim CS	G6PDH CS	FLuc inh counter
Cc1ccc(C(=O)N2CCN(C(=O)c3ccco3)CC2)cc1NC(=O)c1ccco1	1.1	-11	1	9	-1
O=C(Nc1nc2c(s1)CCCC2)c1ccc2ncsc2c1	0.8	21	0.4	2	59*
COC(=O)c1ccc(N=Nc2ccccc2)cc1	0.8	16	0.4	-1	60*
CCn1nc(C)c(/C=N/NC(=O)c2c[nH]c3ccccc23)c1C	0.9	6	0.4	0	59*
O=C1c2cccc3c(N4CCCCC4)ccc(c23)C(=O)N1CCO	0.6	38	1	5	1
COC(=O)c1sccc1-n1cccc1C(=O)C(=O)N1CC(C)OC(C)C1 (configuration not stated)	0.9	6	1.1	-1	-8
CN(C)S(=O)(=O)Nc1ccccc1F	1.2	-16	1	12	-5
CC(C)Oc1cccc(C(=O)NC2=NCCS2)c1	0.9	8	0.8	12	24
O=C(NN1CCOCC1)c1cc(-c2ccc(Br)s2)nc2ccccc12	1	2	1.1	-4	-5
COC(=O)c1cc2oc(C)cc2n1CC(=O)Nc1cc(C)cc(C)c1	1	4	1.1	-7	-10
Cc1ccsc1/C=N/NC(=O)c1ccccn1	1	4	0.5	2	46
Cc1nnc2ccc(-c3ccc(NC(=O)c4ccco4)cc3)nn12	1	2	1	2	-2
Cc1cc2cc(CCNC(=O)c3ccc(S(=O)(=O)N4CCOCC4)cc3)c(=O)[nH]c2cc1C	0.4	58*	1.1	3	-5
O=C(/C=C/c1ccc(O)c(O)c1)c1ccc(S(=O)(=O)N2CCCCCC2)cc1	0.5	52*	1	6	-4
CN(C)c1ccc(/C=C/C(=O)c2ccccc2O)cc1	0.8	19	0.3	-2	66*
CC(=O)n1cc([C@@H]2C=C(C(=O)N3CCN(Cc4ccccc4)CC3)O[C@H](OCc3ccc(CO)cc3)C2)c2ccccc21	0.4	59*	1	16	-4
COc1c(OC(C)=O)ccc(/C=C/c2ccc3cccc(OCc4ccccc4)c3n2)c1[N+](=O)[O-]	0.8	19	0.8	-23	18
O=C1NCCCC2c3c(cc(Br)c(O)c3Br)OC12N1CCOCC1 (configuration not stated)	0.8	19	1	6	0
CCCCN(C(=O)c1cc2ccccc2o1)c1c(N)n(CCC)c(=O)[nH]c1=O	1	3	1	10	-4
O=C(NCc1cccs1)c1cc2c(s1)-c1ccccc1OC2	0.8	22	1	-36	-3
Cc1ccc2nc(N3CCN(c4ccccc4F)CC3)c(C=O)c(=O)n2c1	0.5	53*	1	18	-1
CC(C)(C)C(=O)Nc1cccc(-c2nc3ccccc3c(=O)o2)c1	1	1	0.8	2	20
O=C1NCCCC2c3cc(O)c4ccccc4c3OC12N1CCCCC1 (configuration not stated)	0.5	46	1.1	56*	-5
O=C(Nc1ccc(N2CCCC2)c(Cl)c1)c1ccco1	0.9	10	0.2	1	77*
C/C(=N\NC(=O)COc1ccc(C(C)(C)C)cc1)c1ccc(-n2ccnc2)cc1	0.9	8	0.2	-18	80*
SMILES	Diaphorase act	Diaph inh CS	FLuc stim CS	G6PDH CS	FLuc inh counter
O=C1Nc2ccccc2N2CCCC12 (configuration not stated)	0.4	60*	1	15	-2
COC(=O)[C@@]1(Cc2ccc(F)cc2)[C@H]2c3cc(C(=O)N4CCCC4)n(CCO)c3C[C@H]2CN1C(=O)c1ccccc1	0.9	11	1	4	-4
COc1ccc(Oc2nc(OC)cc(OC)n2)cc1	1.2	-15	1	4	0
O=c1cc(-c2cccs2)oc2ccc(Cl)cc12	0.9	12	0.8	14	24
Cc1nn(C(=O)c2cccs2)c(N)c1-c1ccccc1	0.8	18	0.7	6	33
O=C(O)COc1ccccc1C(Nc1cccnc1)c1cc(Cl)c2cccnc2c1O (configuration not stated)	0.4	61*	1.1	23	-6
Cc1ccc(NC(=S)N(CCN(C)C)Cc2cc3cc(C)cc(C)c3[nH]c2=O)cc1	1	3	1.1	-21	-9
Cn1c(C(=O)NCc2ccccn2)cc2c(=O)n3ccccc3nc21	1	0	0.5	3	51*
CCS(=O)(=O)c1ccc2c(c1)N(S(=O)(=O)c1ccc(Cl)cc1)CC(C(=O)O)O2 (configuration not stated)	0.9	9	1	-6	-5
Cc1ccc2[nH]c(-c3ccccc3)cc(=O)c2c1	0.8	17	0.1	2	86*
Cc1ccc(C(=O)c2c(C)oc3c2C(=O)C(=O)c2ccccc2-3)cc1	0.4	57*	1	63*	2
CCOC(=O)C1=C(C)N(C)C(=O)NC1c1cc2c(cc1[N+](=O)[O-])OCO2 (configuration not stated)	0.3	67*	1	8	-3
Cc1ccc(-n2c(-c3ccccc3)c[n+]3c2CCC3)cc1	0.2	79*	1	5	-1
CCCn1c(N)c(C(=S)NC(=O)C2CC2)c(=O)n(C)c1=O	0.5	52*	1.1	-10	-10
CCCc1ccc(-c2cc(NC(=O)CSc3nnc(N)s3)n(-c3ccccc3)n2)cc1	0.8	21	0.3	-16	65*
CN1CCN(c2ccc(C(=O)c3ccc(Br)cc3)cc2[N+](=O)[O-])CC1	0.9	6	1.1	-2	-5
CC(C)(C)c1ccc(/C=N/NC(=O)c2ccccn2)cc1	0.9	6	0.1	9	93*
NS(=O)(=O)c1cccc(NC(=O)COC(=O)/C(=C/c2cccs2)c2cccs2)c1	0.9	13	1	-19	0
COc1ccc(N=CC2=C(O)c3ccccc3C2=O)cc1	0.9	14	0.1	0	92*
Cc1cccc(OCC(=O)N/N=C\c2cc3c(cc2[N+](=O)[O-])OCO3)c1C	0.8	17	1	-5	-4
CC(C)(C)c1ccc(C(=O)Nc2cccc([N+](=O)[O-])c2)cc1	1	5	0.3	-6	72*
COc1ccc(Nc2nc3[nH]c(=O)cc(O)c3s2)cc1	0.3	69*	0.9	20	11
O=C(COC(=O)c1cncc(Br)c1)NC1CCCCCC1	0.9	13	1.1	4	-7
CC1=NN(c2cccc(C(=O)O)c2)C(=O)/C1=C\C=C/c1ccccc1	0.8	19	0.8	3	21

Assay outcomes as filed in PubChem BioAssay.
